Activity calls are given as the source filed them. No cut-off for these calls is given here.
Experiments:
[1] = molecular target: Cholinesterase (Equus caballus) (UniProt P81908); experiment: Inhibition of equine serum BChE at 10 uM using S-butyrylthiocholine chloride as substrate preincubated for 15 mins followed by substrate addition and measured for 45 mins by Ellmans microplate assay
Outline: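 BuChE Ellman microplate assay at single 10 µM concentration: 0.1 M sodium phosphate buffer pH 8, sample in DMSO (1% final DMSO), 15 min room-temperature preincubation, then DTNB and S-butyrylthiocholine chloride; absorbance at 412 nm for 45 min, corrected by enzyme-free blanks. Quadruplicate, repeated at least twice; percent inhibition ± SD.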

Brain = experiment: Antioxidant activity in brain homogenate (unknown origin) assessed as decrease in TBARS formation by UV-visible spectrophotometric method; type: functional, tissue-based
Outline: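 Brain tissue homogenate mixed with test sample at five concentrations, SDS, 20% acetic acid and […], then heated at 95°C for 60 min. After cooling, the chromogen was extracted into butanol:pyridine (15:1) and centrifuged. Absorbance of the organic layer was read at 532 nm against a blank, in duplicate. % inhibition of TBARS = (Abs control − Abs sample)×100/Abs control.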

Mus musculus [2] = experiment: Toxicity in Swiss albino mouse assessed as effect on behavior at 800 mg/kg, po administered for 14 consecutive days; type: organism-based; details: in vivo
Outline: (§1)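 Acute oral toxicity per OECD-423 in Swiss albino mice (20–25 g), 3 male + 3 female per group, acclimatized 15 days; suspension in water with 1% w/v sodium carboxymethylcellulose, given p.o. at 900 then 800 mg/kg. Clinical signs, behaviour (awareness, mood, CNS excitation/depression, autonomic reflexes) and mortality observed at 15 min–72 h and up to 14 days.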

Mus musculus [3] = experiment: Toxicity in Swiss albino mouse assessed as CNS excitation at 800 mg/kg, po administered for 14 consecutive days; type: organism-based; details: in vivo; outline: as §1
Mus musculus [4] = experiment: Toxicity in Swiss albino mouse assessed as mortality at 800 mg/kg, po administered for 14 consecutive days; type: organism-based; details: in vivo; outline: as §1
Mus musculus [5] = experiment: Reversal of scopolamine-induced memory deficit in Swiss albino mouse assessed as increase in step down latency time at 50 to 100 mg/kg, po administered for 8 days followed by scopolamine challenge by step down inhibitory avoidance test; type: functional, organism-based
Outline: (§2)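 Done after the EPM session in the same mouse groups: oral test dosing for 8 days, then scopolamine 0.4 mg/kg i.p. Training used Cook's pole apparatus, a wooden platform on a bronze-bar grid, with each mouse placed on the platform and allowed to step down. 24 h later the mouse was lowered onto the platform and step-down latency was timed. Dunnett post-test was applied.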

Cholinesterase = Cholinesterase (Equus caballus, UniProt P81908); experiment: Inhibition of equine serum BuChE using S-butyrylthiocholine chloride as substrate preincubated for 15 mins followed by substrate addition and measured for 45 mins by Ellmans microplate assay
Sequence of Cholinesterase (P81908 whole entry): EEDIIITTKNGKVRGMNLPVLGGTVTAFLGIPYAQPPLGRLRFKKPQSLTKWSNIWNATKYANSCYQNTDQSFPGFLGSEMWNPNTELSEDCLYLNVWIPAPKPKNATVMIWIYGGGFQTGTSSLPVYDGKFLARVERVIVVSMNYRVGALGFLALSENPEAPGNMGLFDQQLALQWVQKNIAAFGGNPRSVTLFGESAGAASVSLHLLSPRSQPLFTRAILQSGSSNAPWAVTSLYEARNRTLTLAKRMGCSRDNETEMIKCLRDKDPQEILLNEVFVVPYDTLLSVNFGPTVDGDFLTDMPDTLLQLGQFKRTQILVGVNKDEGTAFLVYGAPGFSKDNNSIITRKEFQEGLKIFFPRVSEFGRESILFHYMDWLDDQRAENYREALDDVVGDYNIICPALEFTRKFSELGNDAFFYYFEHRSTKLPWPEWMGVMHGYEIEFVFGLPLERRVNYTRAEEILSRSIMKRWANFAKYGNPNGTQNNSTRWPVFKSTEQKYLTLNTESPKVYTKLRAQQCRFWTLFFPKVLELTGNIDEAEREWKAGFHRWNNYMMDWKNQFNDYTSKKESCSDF

Acetylcholinesterase [6] = molecular target: Acetylcholinesterase (Electrophorus electricus, UniProt O42275); experiment: Inhibition of electric eel AChE using acetylthiocholine iodide as substrate preincubated for 15 mins followed by substrate addition and measured for 45 mins by Ellmans microplate assay
Sequence of Acetylcholinesterase (Electrophorus electricus, UniProt O42275) (O42275 whole entry): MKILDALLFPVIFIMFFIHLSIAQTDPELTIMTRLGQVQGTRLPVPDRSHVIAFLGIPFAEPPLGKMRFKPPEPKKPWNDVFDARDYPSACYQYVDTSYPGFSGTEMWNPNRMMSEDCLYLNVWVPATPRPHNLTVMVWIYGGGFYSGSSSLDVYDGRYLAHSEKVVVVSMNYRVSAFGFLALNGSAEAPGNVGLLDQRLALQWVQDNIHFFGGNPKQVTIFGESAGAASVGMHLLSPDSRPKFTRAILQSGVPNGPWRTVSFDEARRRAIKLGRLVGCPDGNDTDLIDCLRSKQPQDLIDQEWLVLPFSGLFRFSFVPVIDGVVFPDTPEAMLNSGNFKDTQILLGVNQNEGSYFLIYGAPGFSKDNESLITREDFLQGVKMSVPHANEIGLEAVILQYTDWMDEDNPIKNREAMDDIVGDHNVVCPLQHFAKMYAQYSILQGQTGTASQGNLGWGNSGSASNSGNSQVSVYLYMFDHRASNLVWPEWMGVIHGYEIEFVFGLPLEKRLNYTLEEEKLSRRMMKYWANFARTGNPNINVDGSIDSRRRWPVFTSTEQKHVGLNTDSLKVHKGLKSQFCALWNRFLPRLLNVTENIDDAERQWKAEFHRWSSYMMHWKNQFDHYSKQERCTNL

Mus musculus [7] = experiment: Reversal of scopolamine-induced memory impairment in Swiss albino mouse assessed as decrease in transfer latency time at 50 to 100 mg/kg, po administered for 8 days followed by scopolamine challenge after 60 mins of last dose measured after 45 mins by elevated plus maze test; type: functional, organism-based
Outline: (§3)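 Swiss albino mice (20–25 g, both sexes) were acclimatized 15 days and had five 5-min baseline trials on the elevated plus maze. Oral vehicle, test or piracetam (200 mg/kg) was given for 8 days. Scopolamine 0.4 mg/kg i.p. followed 1 h after the last dose. Training started 45 min later: each mouse was placed at the open-arm end facing away, and transfer latency was timed until all four legs entered a closed arm.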

Mus musculus [8] = experiment: Toxicity in Swiss albino mouse assessed as effect on autonomic reflexes at 800 mg/kg, po administered for 14 consecutive days; type: organism-based; details: in vivo; outline: as §1
[9] = Toxicity in Swiss albino mouse assessed as mortality at 900 mg/kg, po administered for 14 consecutive days; type: organism-based; details: in vivo; outline: as §1
Mus musculus [10] = experiment: Toxicity in Swiss albino mouse assessed as effect on mood at 800 mg/kg, po administered for 14 consecutive days; type: organism-based; details: in vivo; outline: as §1
Mus musculus [11] = experiment: Toxicity in Swiss albino mouse assessed as effect on awareness at 800 mg/kg, po administered for 14 consecutive days; type: organism-based; details: in vivo; outline: as §1
Mus musculus [12] = experiment: Toxicity in Swiss albino mouse assessed as CNS depression at 800 mg/kg, po administered for 14 consecutive days; type: organism-based; details: in vivo; outline: as §1
Mus musculus [13] = experiment: Reversal of scopolamine-induced memory deficit in Swiss albino mouse assessed as increase in step down latency time at 50 mg/kg, po administered for 8 days followed by scopolamine challenge by step down inhibitory avoidance test; type: functional, organism-based; outline: as §2
Mus musculus [14] = experiment: Reversal of scopolamine-induced memory impairment in Swiss albino mouse assessed as decrease in transfer latency time at 50 mg/kg, po administered for 8 days followed by scopolamine challenge after 60 mins of last dose measured after 45 mins by elevated plus maze test; type: functional, organism-based; outline: as §3
Acetylcholinesterase [15] = molecular target: Acetylcholinesterase (Homo sapiens, UniProt P22303); experiment: Inhibition of AChE (unknown origin)
Sequence of Acetylcholinesterase (Homo sapiens, UniProt P22303) (P22303 whole entry): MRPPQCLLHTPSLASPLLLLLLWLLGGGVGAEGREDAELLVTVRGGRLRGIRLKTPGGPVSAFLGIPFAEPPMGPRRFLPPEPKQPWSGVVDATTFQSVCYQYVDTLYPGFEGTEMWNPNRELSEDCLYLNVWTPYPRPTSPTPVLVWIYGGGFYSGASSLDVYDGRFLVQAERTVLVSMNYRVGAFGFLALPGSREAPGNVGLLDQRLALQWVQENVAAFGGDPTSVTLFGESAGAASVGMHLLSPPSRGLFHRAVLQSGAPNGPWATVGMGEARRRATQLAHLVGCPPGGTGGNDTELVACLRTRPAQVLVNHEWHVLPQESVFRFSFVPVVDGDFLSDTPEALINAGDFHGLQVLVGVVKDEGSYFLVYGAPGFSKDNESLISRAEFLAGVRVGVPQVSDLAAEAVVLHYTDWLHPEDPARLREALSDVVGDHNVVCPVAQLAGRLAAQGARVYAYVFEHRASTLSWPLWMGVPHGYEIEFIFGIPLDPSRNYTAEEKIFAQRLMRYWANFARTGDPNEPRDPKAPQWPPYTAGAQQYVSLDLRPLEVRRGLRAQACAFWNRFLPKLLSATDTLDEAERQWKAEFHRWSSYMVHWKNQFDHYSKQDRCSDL

Mus musculus [16] = experiment: Reversal of scopolamine-induced memory impairment in Swiss albino mouse assessed as decrease in transfer latency time at 200 mg/kg, po administered for 8 days followed by scopolamine challenge after 60 mins of last dose measured after 45 mins by elevated plus maze test; type: functional, organism-based
Outline: (§4)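 Swiss albino mice (20–25 g, both sexes), dosed p.o. once daily for eight days; scopolamine HBr 0.4 mg/kg i.p. given 1 h after the last dose. Transfer latency on elevated plus maze (open to closed arm, all four legs) recorded 45 min after scopolamine, after five 5-min pre-trials. Step-down latency on Cook's pole apparatus measured 24 h after training. Dunnett post-test.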

Mus musculus [17] = experiment: Reversal of scopolamine-induced memory deficit in Swiss albino mouse assessed as increase in step down latency time at 200 mg/kg, po administered for 8 days followed by scopolamine challenge by step down inhibitory avoidance test; type: functional, organism-based; outline: as §4

Sequence of Cholinesterase (Equus caballus) (P81908 whole entry): as the sequence (P81908 whole entry) above

Row | Structure (SMILES) | inhibition [1] | IC50 (Brain) | other results
1 | COc1cccc(-c2nc(-c3ccccc3)c(-c3ccccc3)[nH]2)c1 | 19.2% | 86.5 µM | 
2 | c1ccc(-c2nc[nH]c2-c2ccccc2)cc1 | 13% | 93.2 µM | 
3 | COc1cc(-c2nc(-c3ccccc3)c(-c3ccccc3)[nH]2)cc(OC)c1OC | 81.3% | 61.3 µM | Activity (Mus musculus [2]): Non-Toxic; Activity (Mus musculus [3]): Non-Toxic; Activity (Mus musculus [4]): Non-Toxic; Activity (Mus musculus [5]): Active; IC50 (Cholinesterase; read-out: IC50): 4.99 µM; IC50 (Acetylcholinesterase [6]): Not Active; Activity (Mus musculus [7]): Active; Activity (Mus musculus [8]): Non-Toxic; mortality at 14 days [9]: 50%; Activity (Mus musculus [10]): Non-Toxic; Activity (Mus musculus [11]): Non-Toxic; Activity (Mus musculus [12]): Non-Toxic
4 | Oc1ccc(-c2nc(-c3ccccc3)c(-c3ccccc3)[nH]2)cc1 | inactive | 62.4 µM | 
5 | Oc1cccc(-c2nc(-c3ccccc3)c(-c3ccccc3)[nH]2)c1 | inactive | 61.8 µM | Activity (Mus musculus [13]): Active; Activity (Mus musculus [14]): Active; IC50 (Cholinesterase): Not Active; IC50 (Acetylcholinesterase [6]; read-out: IC50): 5.33 µM
6 | CCc1nn(CCCN2CCN(c3cccc(Cl)c3)CC2)c(=O)n1CCOc1ccccc1 [NEFAZODONE] |  |  | IC50 (Acetylcholinesterase [15]): 1.04 µM
7 | Oc1ccc(-c2nc(-c3ccccc3)c(-c3ccccc3)[nH]2)cc1O | 79.5% | 59.4 µM | 
8 | Oc1ccccc1-c1nc(-c2ccccc2)c(-c2ccccc2)[nH]1 | 13.7% | 101 µM | 
9 | c1ccc(-c2nc(-c3ccccc3)c(-c3ccccc3)[nH]2)cc1 | inactive | 106 µM | 
10 | NC(=O)CN1CCCC1=O |  |  | Activity (Mus musculus [16]): Active; Activity (Mus musculus [17]): Active
11 | O=C1O[C@H]([C@@H](O)CO)C(O)=C1O [ASCORBIC ACID] |  | 38.8 µM | 
12 | COc1cc(-c2nc(-c3ccccc3)c(-c3ccccc3)[nH]2)cc(OC)c1O | inactive | 264 µM | 
13 | CCCCOc1ccc(C(=O)CCN2CCCCC2)cc1 [DYCLONINE] |  |  | IC50 (Acetylcholinesterase [15]): 0.181 µM
14 | COc1ccc(-c2nc(-c3ccccc3)c(-c3ccccc3)[nH]2)cc1OC | inactive | 94 µM | 

— ChEMBL document CHEMBL4219069, “In silico studies, synthesis and pharmacological evaluation to explore multi-targeted approach for imidazole analogues as potential cholinesterase inhibitors with neuroprotective role for Alzheimer's disease” (Bioorg Med Chem, 2018)
